ChEMBL document CHEMBL5674876, “Epigenetic Activation of Pro-angiogenic Signaling Pathways in Human Endothelial Progenitors Increases Vasculogenesis” (Stem Cell Reports, 2017)
Activity calls are given as the source filed them.

What was measured:
[1] = tested on: Umbilical cord derived endothelial colony forming cell; experiment: Activation of WNT pro-angiogenic pathway in human umbilical cord derived endothelial colony forming cells by measuring TCF7L1 level in presence of panobinostat by qRT-PCR analysis; type: cell-based; details: filed as activator
[2] = tested on: Umbilical cord derived endothelial colony forming cell; experiment: Activation of WNT pro-angiogenic pathway in human umbilical cord derived endothelial colony forming cells by measuring JAG1 level in presence of panobinostat by qRT-PCR analysis; type: cell-based; details: filed as activator
[3] = tested on: Umbilical cord derived endothelial colony forming cell; experiment: Activation of WNT pro-angiogenic pathway in human umbilical cord derived endothelial colony forming cells by measuring MML1 level in presence of panobinostat by qRT-PCR analysis; type: cell-based; details: filed as activator
[4] = tested on: Umbilical cord derived endothelial colony forming cell; experiment: Activation of WNT pro-angiogenic pathway in human umbilical cord derived endothelial colony forming cells by measuring EGR1 level in presence of panobinostat by qRT-PCR analysis; type: cell-based; details: filed as activator
[5] = tested on: HUVEC; experiment: Downregulation of DKK1 in human umbilical cord derived endothelial colony forming cells by qRT-PCR analysis; type: functional, cell-based
[6] = tested on: HUVEC; experiment: Downregulation of SEMA3A in human umbilical cord derived endothelial colony forming cells by qRT-PCR analysis; type: functional, cell-based
[7] = tested on: HUVEC; experiment: Effect on pro-angiogenic property in human umbilical cord derived endothelial colony forming cells assessed as increase in VEGFR1 protein level by Western blotting analysis; type: functional, cell-based
[8] = tested on: HUVEC; experiment: Effect on pro-angiogenic property in human umbilical cord derived endothelial colony forming cells assessed as increase in VEGFR2 protein phosphorylation by Western blotting analysis; type: functional, cell-based
[9] = tested on: HUVEC; experiment: Effect on pro-angiogenic property in human umbilical cord derived endothelial colony forming cells assessed as increase in intracellular NOTCH protein phosphorylation by Western blotting analysis; type: functional, cell-based
[10] = tested on: HUVEC; experiment: Effect on pro-angiogenic property in human umbilical cord derived endothelial colony forming cells assessed as increase in intracellular CXCR4 protein phosphorylation by Western blotting analysis; type: functional, cell-based
[11] = tested on: HUVEC; experiment: Effect on pro-angiogenic property in human umbilical cord derived endothelial colony forming cells assessed as increase in AKT protein phosphorylation by Western blotting analysis; type: functional, cell-based
[12] = tested on: HUVEC; experiment: Effect on pro-angiogenic property in human umbilical cord derived endothelial colony forming cells assessed as increase in ERK1 protein phosphorylation by Western blotting analysis; type: functional, cell-based
[13] = tested on: HUVEC; experiment: Effect on pro-angiogenic property in human umbilical cord derived endothelial colony forming cells assessed as increase in ERK2 protein phosphorylation by Western blotting analysis; type: functional, cell-based
[14] = tested on: HUVEC; experiment: Effect on pro-angiogenic property in human umbilical cord derived endothelial colony forming cells assessed as increase in VEGFR2 protein level by Western blotting analysis; type: functional, cell-based
[15] = tested on: HUVEC; experiment: Effect on pro-angiogenic property in human umbilical cord derived endothelial colony forming cells assessed as increase in FZD7 level in presence of panobinostat by qRT-PCR analysis; type: functional, cell-based
[16] = tested on: HUVEC; experiment: Effect on pro-angiogenic property in human umbilical cord derived endothelial colony forming cells assessed as increase in KDR level in presence of panobinostat by qRT-PCR analysis; type: functional, cell-based
[17] = tested on: HUVEC; experiment: Effect on pro-angiogenic property in human umbilical cord derived endothelial colony forming cells assessed as increase in DLL4 level in presence of panobinostat by qRT-PCR analysis; type: functional, cell-based
[18] = tested on: HUVEC; experiment: Effect on pro-angiogenic property in human umbilical cord derived endothelial colony forming cells assessed as increase in HEY2 level in presence of panobinostat by qRT-PCR analysis; type: functional, cell-based
[19] = tested on: HUVEC; experiment: Effect on pro-angiogenic property in human umbilical cord derived endothelial colony forming cells assessed as increase in CXCR4 level by qRT-PCR analysis; type: functional, cell-based
[20] = tested on: HUVEC; experiment: Effect on pro-angiogenic property in human umbilical cord derived endothelial colony forming cells assessed as increase in CXCL12 level by qRT-PCR analysis; type: functional, cell-based
[21] = tested on: HUVEC; experiment: Effect on pro-angiogenic property in human umbilical cord derived endothelial colony forming cells assessed as increase in ANGPT2 level by qRT-PCR analysis; type: functional, cell-based
[22] = tested on: HUVEC; experiment: Effect on human umbilical cord derived endothelial colony forming cells assessed as decrease in H3K27me3 level by ChIP-qPCR analysis; type: functional, cell-based
[23] = tested on: HUVEC; experiment: Effect on human umbilical cord derived endothelial colony forming cells assessed as reversal of increase in H3K4me3 level in presence of panobinostat measured after 24 hrs of drug removal by qRT-PCR analysis; type: functional, cell-based
[24] = tested on: HUVEC; experiment: Effect on human umbilical cord derived endothelial colony forming cells assessed as reversal of decrease in H3 acetylation level in presence of panobinostat measured after 24 hrs of drug removal by qRT-PCR analysis; type: functional, cell-based
[25] = tested on: Mus musculus; experiment: Activation of vasculogenesis in NOD/SCID immunodeficient mouse xenografted with drug pretreated human umbilical cord derived endothelial colony forming cells assessed as increase in formation of micro-capillaries in presence of panobinostat by H and E staining analysis; type: functional, organism-based
Summary of the method: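 ECFCs (4 × 10^6 cells/mL), drug cocktail-pretreated or not, mixed into 1.5 mg/mL type I collagen gels, polymerized 30 min at 37°C, held 18 hr in drug-free medium, implanted into flanks of 6–12-week-old NOD/SCID mice. Explants harvested at 3 weeks; H&E and anti-human CD31 staining; closed hCD31+ capillaries counted per area, n = 6 mice per group, ±SEM.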

[26] = species on record: Mus musculus; experiment: Effect on restoration of blood flow in athymic nude CD1 hindlimb ischemia mouse model in presence of panobinostat for 28 days by laser doppler perfusion imaging analysis; type: functional, organism-based; details: time 28.0 day
Summary of the method: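 Left femoral artery ligated in 8-week-old female athymic nude CD1 mice; 5 × 10^5 ECFCs pretreated with the combination or vehicle, in 50 μL PBS, given as two intramuscular injections into adductor muscle after skin closure. Perfusion measured by laser Doppler pre-op, day 0 and later days; ischemic/non-ischemic ratio, n = 7–8 mice to day 14, 3–4 to day 28.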

[27] = tested on: Mus musculus; experiment: In vivo upregulation of pro-angiogneic pathway in athymic nude CD1 hindlimb ischemia mouse model in presence of panobinostat treated for 28 days; type: functional, organism-based; details: time 28.0 day
[28] = tested on: HUVEC; experiment: Effect on human umbilical cord derived endothelial colony forming cells assessed as decrease in H3 acetylation level in presence of panobinostat measured after removal of drug

Measured: Activity

CCCc1cc(C)[nH]c(=O)c1CNC(=O)c1cc(-c2ccnc(N3CCN(C)CC3)c2)cc2c1cnn2C(C)C
active: all assays above
